# Legend:
# [1] = Cmax in the CSF of male wistar rats; assay type: ADME, organism-based, Cerebrospinal fluid; conditions: rat
# In short: (§1)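 Male Wistar rats with jugular vein cannula, free access to food and water, given 30 mg/kg by oral gavage in 30% w/v β-cyclodextrin. Plasma, whole brain and CSF sampled over a time course (through 6–8 h); one animal per time point.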
# [2] = Cmax in the brain of male wistar rats; assay type: ADME, organism-based; conditions: rat; in short: as §1
# [3] = Cmax in the plasma of male wistar rats; assay type: ADME, organism-based; conditions: rat; in short: as §1
# [4] = t1/2 in the CSF of male wistar rats; assay type: ADME, organism-based, Cerebrospinal fluid; conditions: rat; in short: as §1
# [5] = t1/2 in the brain of male wistar rats; assay type: ADME, organism-based; conditions: rat; in short: as §1
# [6] = t1/2 in the plasma of male wistar rats; assay type: ADME, organism-based; conditions: rat; in short: as §1
# [7] = tmax in the CSF of male wistar rats; assay type: ADME, organism-based, Cerebrospinal fluid; conditions: rat; in short: as §1
# [8] = tmax in the brain of male wistar rats; assay type: ADME, organism-based; conditions: rat; in short: as §1
# [9] = tmax in the plasma of male wistar rats; assay type: ADME, organism-based; conditions: rat; in short: as §1
# [10] = tested on: HMCB cell line; assay: Inhibitory activity against calcium mobilization in NPY5 transfected human bowes melanoma cell line.; assay type: functional, cell-based
# In short: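 Ca2+ mobilization read-out in human Bowes melanoma (HMCB) cells transfected with NPY5.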
# [11] = target: T1, Neuropeptide Y receptor type 1 (Homo sapiens, UniProt P25929); assay: Inhibitory activity against Neuropeptide Y receptor type 1
# T1 sequence (P25929 whole entry): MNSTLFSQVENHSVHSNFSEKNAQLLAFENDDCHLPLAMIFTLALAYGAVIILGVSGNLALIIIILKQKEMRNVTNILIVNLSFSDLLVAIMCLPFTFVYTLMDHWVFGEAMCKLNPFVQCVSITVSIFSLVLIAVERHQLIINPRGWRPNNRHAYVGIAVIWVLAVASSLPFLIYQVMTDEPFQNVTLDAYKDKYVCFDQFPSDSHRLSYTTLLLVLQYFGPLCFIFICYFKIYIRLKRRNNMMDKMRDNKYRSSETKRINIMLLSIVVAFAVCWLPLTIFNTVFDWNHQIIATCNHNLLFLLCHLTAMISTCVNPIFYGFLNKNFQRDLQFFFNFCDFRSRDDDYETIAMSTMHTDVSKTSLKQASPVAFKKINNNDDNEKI
# In short: (§2)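 Cloned human chimeric NPY receptors, displacement of [125I]PYY radioligand.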
# [12] = target: T2, Neuropeptide Y receptor type 2 (Homo sapiens, UniProt P49146); assay: Inhibitory activity against Neuropeptide Y receptor type 2; in short: as §2
# T2 sequence (P49146 whole entry): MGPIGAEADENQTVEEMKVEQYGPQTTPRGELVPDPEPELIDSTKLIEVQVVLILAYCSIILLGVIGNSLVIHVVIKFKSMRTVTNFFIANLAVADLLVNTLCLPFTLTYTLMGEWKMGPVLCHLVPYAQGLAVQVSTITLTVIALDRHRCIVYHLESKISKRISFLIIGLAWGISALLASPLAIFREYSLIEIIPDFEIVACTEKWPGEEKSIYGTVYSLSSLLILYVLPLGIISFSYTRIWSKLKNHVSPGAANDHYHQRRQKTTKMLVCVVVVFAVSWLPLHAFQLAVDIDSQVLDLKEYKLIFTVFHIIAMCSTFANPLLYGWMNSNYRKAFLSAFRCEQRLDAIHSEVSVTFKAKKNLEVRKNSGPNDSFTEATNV
# [13] = target: T3, Neuropeptide Y receptor type 5 (Homo sapiens, UniProt Q15761); assay: Binding affinity to the human Neuropeptide Y receptor type 5 was determined using [125I]- [PYY] as radioligand
# T3 sequence (Q15761 whole entry): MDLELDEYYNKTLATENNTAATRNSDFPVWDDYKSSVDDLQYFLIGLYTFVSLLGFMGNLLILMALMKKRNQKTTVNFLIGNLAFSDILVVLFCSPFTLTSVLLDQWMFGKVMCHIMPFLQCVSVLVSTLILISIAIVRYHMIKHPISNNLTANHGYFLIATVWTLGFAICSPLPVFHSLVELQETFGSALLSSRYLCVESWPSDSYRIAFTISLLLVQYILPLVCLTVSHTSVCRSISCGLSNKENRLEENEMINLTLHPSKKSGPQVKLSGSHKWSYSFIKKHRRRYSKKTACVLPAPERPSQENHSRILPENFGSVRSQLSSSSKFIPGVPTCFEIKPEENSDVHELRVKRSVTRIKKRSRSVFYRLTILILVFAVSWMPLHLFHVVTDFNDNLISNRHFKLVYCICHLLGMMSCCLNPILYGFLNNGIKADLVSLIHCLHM
# In short: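 Radioligand displacement binding on cloned human chimeric NPY5 receptors, with [125I]PYY as the labelled ligand.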
# [14] = target: T4, Neuropeptide Y receptor type 5 (Rattus norvegicus, UniProt Q63634); assay: Binding affinity to the rat Neuropeptide Y receptor type 5 was determined using [125I]- [Leu31,Pro34]PYY as radioligand
# T4 sequence (Q63634 whole entry): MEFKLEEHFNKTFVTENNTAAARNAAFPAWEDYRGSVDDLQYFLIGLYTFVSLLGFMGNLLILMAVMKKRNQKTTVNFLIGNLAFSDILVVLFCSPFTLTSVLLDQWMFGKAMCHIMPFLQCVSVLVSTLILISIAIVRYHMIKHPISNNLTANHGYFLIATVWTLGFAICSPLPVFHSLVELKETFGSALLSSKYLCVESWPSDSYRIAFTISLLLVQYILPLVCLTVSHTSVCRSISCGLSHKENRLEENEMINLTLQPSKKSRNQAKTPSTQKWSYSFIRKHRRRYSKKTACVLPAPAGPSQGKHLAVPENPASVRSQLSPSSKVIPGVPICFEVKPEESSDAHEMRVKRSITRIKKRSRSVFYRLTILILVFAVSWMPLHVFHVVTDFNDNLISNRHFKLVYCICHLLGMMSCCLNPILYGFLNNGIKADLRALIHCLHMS
# In short: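 Whole rat brain membranes; radioligand [125I][Leu31,Pro34]PYY, with 1 μM BIBP3226 present to block NPY-1 receptors.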
structure (smiles),measurement,setting,value
CC(C)(C)OCCOc1ccc(-c2nc(-c3cccc(C#N)c3)c[nH]2)cn1,Cmax,[1],0.213 µM
same,Cmax,[2],8.55 µM
same,Cmax,[3],4.42 µM
same,half-life,[4],96 min
same,half-life,[5],66 min
same,half-life,[6],66 min
same,Tmax,[7],30 min
same,Tmax,[8],30 min
same,Tmax,[9],30 min
same,IC50,[10],0.4 nM
same,IC50,[11],> 1000 nM
same,IC50,[12],> 1000 nM
same,Ki,[13],1.2 nM
same,Ki,[14],1.7 nM

# — ChEMBL document CHEMBL1145972, “In vitro and in vivo characterization of 3-[2-[6-(2-tert-butoxyethoxy)pyridin-3-yl]-1H-imidazol-4-yl]benzonitrile hydrochloride salt, a potent and selective NPY5 receptor antagonist” (J Med Chem, 2003)
